Measurements reported in ChEMBL document CHEMBL5376013, “Design, synthesis and biological evaluation of novel morpholinopyrimidine-5-carbonitrile derivatives as dual PI3K/mTOR inhibitors” (RSC Med Chem, 2024).

Key:
Format in all cases: functional
Conditions in all cases: read-out: GI
OVCAR-4 = test: Antitumor activity against human OVCAR-4 cells assessed as growth inhibition at 10 uM relative to control
In short: (§1)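 After drug addition, plates were incubated 48 h at 37 °C under 5% CO2. Adherent cells were fixed with cold TCA (10% final, 60 min, 4 °C) and suspension cells with 16% final TCA. Staining used 0.4% SRB in 1% acetic acid, solubilized in 10 mM trizma, read at A515. Percent growth was calculated from time-zero, control and treated absorbances.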

MOLT-4 = test: Antitumor activity against human MOLT-4 cells assessed as growth inhibition at 10 uM relative to control; in short: as §1
K562 = test: Antitumor activity against human K562 cells assessed as growth inhibition at 10 uM relative to control; in short: as §1
SW-620 = test: Antitumor activity against human SW-620 cells assessed as growth inhibition at 10 uM relative to control
In short: (§2)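 Drug exposure 48 h at 37 °C, 5% CO2. Adherent cells fixed with cold TCA (10% final), suspension cells with TCA (16% final). Stained with 0.4% SRB in 1% acetic acid, dissolved in 10 mM Tris, A515. Growth relative to time-zero and untreated control.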

HOP-92 = test: Antitumor activity against human HOP-92 cells assessed as growth inhibition at 10 uM relative to control; in short: as §1
OVCAR-3 = test: Antitumor activity against human OVCAR-3 cells assessed as growth inhibition at 10 uM relative to control; in short: as §1
SN12C = test: Antitumor activity against human SN12C cells assessed as growth inhibition at 10 uM relative to control; in short: as §2
T47D = test: Antitumor activity against human T47D cells assessed as growth inhibition at 10 uM relative to control; in short: as §2
UACC-62 = test: Antitumor activity against human UACC-62 cells assessed as growth inhibition at 10 uM relative to control; in short: as §2
RXF 393 = test: Antitumor activity against human RXF 393 cells assessed as growth inhibition at 10 uM relative to control; in short: as §1
NCI-H522 = test: Antitumor activity against human NCI-H522 cells assessed as growth inhibition at 10 uM relative to control; in short: as §1
SK-OV-3 = test: Antitumor activity against human SK-OV-3 cells assessed as growth inhibition at 10 uM relative to control; in short: as §2
SK-MEL-2 = test: Antitumor activity against human SK-MEL-2 cells assessed as growth inhibition at 10 uM relative to control; in short: as §1
NCI-H23 = test: Antitumor activity against human NCI-H23 cells assessed as growth inhibition at 10 uM relative to control; in short: as §1
MDA-MB-468 = test: Antitumor activity against human MDA-MB-468 cells assessed as growth inhibition at 10 uM relative to control; in short: as §1
KM12 = test: Antitumor activity against human KM12 cells assessed as growth inhibition at 10 uM relative to control; in short: as §1
COLO 205 = test: Antitumor activity against human COLO 205 cells assessed as growth inhibition at 10 uM relative to control; in short: as §1
NCI-H226 = test: Antitumor activity against human NCI-H226 cells assessed as growth inhibition at 10 uM relative to control; in short: as §1
SF-268 = test: Antitumor activity against human SF-268 cells assessed as growth inhibition at 10 uM relative to control; in short: as §1
SK-MEL-5 = test: Antitumor activity against human SK-MEL-5 cells assessed as growth inhibition at 10 uM relative to control; in short: as §2
786-0 = test: Antitumor activity against human 786-0 cells assessed as growth inhibition at 10 uM relative to control; in short: as §1
HT-29 = test: Antitumor activity against human HT-29 cells assessed as growth inhibition at 10 uM relative to control; in short: as §1
HCT-15 = test: Antitumor activity against human HCT-15 cells assessed as growth inhibition at 10 uM relative to control; in short: as §1
Malme-3M = test: Antitumor activity against human Malme-3M cells assessed as growth inhibition at 10 uM relative to control; in short: as §1
U-251 = test: Antitumor activity against human U-251 cells assessed as growth inhibition at 10 uM relative to control; in short: as §2
ACHN = test: Antitumor activity against human ACHN cells assessed as growth inhibition at 10 uM relative to control; in short: as §1
SNB-19 = test: Antitumor activity against human SNB-19 cells assessed as growth inhibition at 10 uM relative to control; in short: as §2
LOX IMVI = test: Antitumor activity against human LOX IMVI cells assessed as growth inhibition at 10 uM relative to control; in short: as §1
CAKI-1 = test: Antitumor activity against human CAKI-1 cells assessed as growth inhibition at 10 uM relative to control; in short: as §1
NCI/ADR-RES = test: Antitumor activity against human NCI-ADR-RES cells assessed as growth inhibition at 10 uM relative to control; in short: as §1
UACC-257 = test: Antitumor activity against human UACC-257 cells assessed as growth inhibition at 10 uM relative to control; in short: as §2
SR = test: Antitumor activity against human SR cells assessed as growth inhibition at 10 uM relative to control; in short: as §2
A549 = test: Antitumor activity against human A549 cells assessed as growth inhibition at 10 uM relative to control; in short: as §1
MDA-MB-231 = test: Antitumor activity against human MDA-MB-231 cells assessed as growth inhibition at 10 uM relative to control; in short: as §1
UO-31 = test: Antitumor activity against human UO-31 cells assessed as growth inhibition at 10 uM relative to control; in short: as §2
SF-539 = test: Antitumor activity against human SF-539 cells assessed as growth inhibition at 10 uM relative to control; in short: as §1
HCT-116 = test: Antitumor activity against human HCT-116 cells assessed as growth inhibition at 10 uM relative to control; in short: as §1
SNB-75 = test: Antitumor activity against human SNB-75 cells assessed as growth inhibition at 10 uM relative to control; in short: as §2
HOP-62 = test: Antitumor activity against human HOP-62 cells assessed as growth inhibition at 10 uM relative to control; in short: as §1
BT-549 = test: Antitumor activity against human BT-549 cells assessed as growth inhibition at 10 uM relative to control; in short: as §1
SK-MEL-28 = test: Antitumor activity against human SK-MEL-28 cells assessed as growth inhibition at 10 uM relative to control; in short: as §2
RPMI-8226 = test: Antitumor activity against human RPMI-8226 cells assessed as growth inhibition at 10 uM relative to control; in short: as §1
CCRF-CEM = test: Antitumor activity against human CCRF-CEM cells assessed as growth inhibition at 10 uM relative to control; in short: as §1
DU-145 = test: Antitumor activity against human DU-145 cells assessed as growth inhibition at 10 uM relative to control; in short: as §1
MCF7 = test: Antitumor activity against human MCF7 cells assessed as growth inhibition at 10 uM relative to control; in short: as §1
PC-3 = test: Antitumor activity against human PC-3 cells assessed as growth inhibition at 10 uM relative to control; in short: as §1

N#Cc1c(-c2ccc(Cl)cc2)nc(N/N=C2/C(=O)Nc3ccc(Cl)cc32)nc1N1CCOCC1
inhibition of growth at 10 µM (OVCAR-4): < 1%
inhibition of growth at 10 µM (MOLT-4): < 1%
inhibition of growth at 10 µM (K562): < 1%
inhibition of growth at 10 µM (SW-620): < 1%
inhibition of growth at 10 µM (HOP-92): 10.5%
inhibition of growth at 10 µM (OVCAR-3): < 1%
inhibition of growth at 10 µM (SN12C): < 1%
inhibition of growth at 10 µM (T47D): < 1%
inhibition of growth at 10 µM (UACC-62): < 1%
inhibition of growth at 10 µM (RXF 393): < 1%
inhibition of growth at 10 µM (NCI-H522): < 1%
inhibition of growth at 10 µM (SK-OV-3): < 1%
inhibition of growth at 10 µM (SK-MEL-2): < 1%
inhibition of growth at 10 µM (NCI-H23): 15.2%
inhibition of growth at 10 µM (MDA-MB-468): < 1%
inhibition of growth at 10 µM (KM12): < 1%
inhibition of growth at 10 µM (COLO 205): 1%
inhibition of growth at 10 µM (NCI-H226): 10.5%
inhibition of growth at 10 µM (SF-268): < 1%
inhibition of growth at 10 µM (SK-MEL-5): < 1%
inhibition of growth at 10 µM (786-0): < 1%
inhibition of growth at 10 µM (HT-29): < 1%
inhibition of growth at 10 µM (HCT-15): 1%
inhibition of growth at 10 µM (Malme-3M): 11.2%
inhibition of growth at 10 µM (U-251): < 1%
inhibition of growth at 10 µM (ACHN): < 1%
inhibition of growth at 10 µM (SNB-19): < 1%
inhibition of growth at 10 µM (LOX IMVI): 16.8%
inhibition of growth at 10 µM (CAKI-1): < 1%
inhibition of growth at 10 µM (NCI/ADR-RES): 11.7%
inhibition of growth at 10 µM (UACC-257): < 1%
inhibition of growth at 10 µM (SR): < 1%
inhibition of growth at 10 µM (A549): < 1%
inhibition of growth at 10 µM (MDA-MB-231): 17.1%
inhibition of growth at 10 µM (UO-31): 32.5%
inhibition of growth at 10 µM (SF-539): < 1%
inhibition of growth at 10 µM (HCT-116): < 1%
inhibition of growth at 10 µM (SNB-75): 31.3%
inhibition of growth at 10 µM (HOP-62): < 1%
inhibition of growth at 10 µM (BT-549): < 1%
inhibition of growth at 10 µM (SK-MEL-28): < 1%
inhibition of growth at 10 µM (RPMI-8226): < 1%
inhibition of growth at 10 µM (CCRF-CEM): < 1%
inhibition of growth at 10 µM (DU-145): < 1%
inhibition of growth at 10 µM (MCF7): 1%
inhibition of growth at 10 µM (PC-3): < 1%

COc1cc(/C=N/Nc2nc(-c3ccc(Cl)cc3)c(C#N)c(N3CCOCC3)n2)cc(OC)c1OC
inhibition of growth at 10 µM (OVCAR-4): 11.2%
inhibition of growth at 10 µM (MOLT-4): 65.9%
inhibition of growth at 10 µM (K562): 51.2%
inhibition of growth at 10 µM (SW-620): 10.3%
inhibition of growth at 10 µM (HOP-92): 59.1%
inhibition of growth at 10 µM (OVCAR-3): 25.9%
inhibition of growth at 10 µM (SN12C): 35.4%
inhibition of growth at 10 µM (T47D): 51.8%
inhibition of growth at 10 µM (UACC-62): 31.7%
inhibition of growth at 10 µM (RXF 393): 30.5%
inhibition of growth at 10 µM (NCI-H522): 31.4%
inhibition of growth at 10 µM (SK-OV-3): < 1%
inhibition of growth at 10 µM (SK-MEL-2): 20.4%
inhibition of growth at 10 µM (NCI-H23): 13.3%
inhibition of growth at 10 µM (MDA-MB-468): 32.1%
inhibition of growth at 10 µM (KM12): 31.2%
inhibition of growth at 10 µM (COLO 205): 46.6%
inhibition of growth at 10 µM (NCI-H226): 59.1%
inhibition of growth at 10 µM (SF-268): 17.6%
inhibition of growth at 10 µM (SK-MEL-5): 71%
inhibition of growth at 10 µM (786-0): 28.3%
inhibition of growth at 10 µM (HT-29): 69.3%
inhibition of growth at 10 µM (HCT-15): 48%
inhibition of growth at 10 µM (Malme-3M): < 1%
inhibition of growth at 10 µM (U-251): 43.6%
inhibition of growth at 10 µM (ACHN): 36.7%
inhibition of growth at 10 µM (SNB-19): 14.8%
inhibition of growth at 10 µM (LOX IMVI): 70%
inhibition of growth at 10 µM (CAKI-1): < 1%
inhibition of growth at 10 µM (NCI/ADR-RES): 59%
inhibition of growth at 10 µM (UACC-257): < 1%
inhibition of growth at 10 µM (SR): 85.6%
inhibition of growth at 10 µM (A549): 41.4%
inhibition of growth at 10 µM (MDA-MB-231): 27.8%
inhibition of growth at 10 µM (UO-31): 67%
inhibition of growth at 10 µM (SF-539): 35.5%
inhibition of growth at 10 µM (HCT-116): 55.4%
inhibition of growth at 10 µM (SNB-75): 48.9%
inhibition of growth at 10 µM (HOP-62): 10.2%
inhibition of growth at 10 µM (BT-549): 45.7%
inhibition of growth at 10 µM (SK-MEL-28): 14.2%
inhibition of growth at 10 µM (RPMI-8226): 74.6%
inhibition of growth at 10 µM (CCRF-CEM): 58.1%
inhibition of growth at 10 µM (DU-145): 32.2%
inhibition of growth at 10 µM (MCF7): < 35.5%
inhibition of growth at 10 µM (PC-3): 45.7%
